FN deposition inh = inhibitors of fibronectin matrix deposition, primary screen, AH1F cells, Alexa488-fibronectin fluorescence, plate reader. 350,000 tested, 0.086% active. inhibition, % at 12.6 µM. AH1F fibroblasts, overnight. AID 743247, 2014;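 active means mean inhibition across replicates of 30% or more, regardless of how many single replicates reach that level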;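 further: positive control wells lacked labelled fibronectin entirely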
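Material: AH1F fibroblast monolayer depositing Alexa488-labelled fibronectin into matrix | Input: 10000 AH1F cells/well | Medium: DMEM plus 2% serum, read in PBS | Reagent: Alexa488-fibronectin, 24 nM final in well | Compound dosing: One dose per compound, pinned | Schedule: 1 h adhesion, overnight exposure | Measured by: Fluorescence at 485 nm excitation, 525 nm emission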
RAD52 inh = RAD52 DNA annealing inhibitors, primary screen, biochemical, FRET, single point, set 2 | inhibition, % at 18.7 µM | recombinant RAD52 DNA annealing, FRET fluorescence | 360,000 tested, 0.46% active | AID 651710, 2012;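 active means every replicate showing at least 50% inhibition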
N-glyco inh = increase of ERlucT glycosylation luciferase signal, primary screen, N-linked glycosylation inhibitor project, D54 ERlucT cells, luminescence, set 2. D54 ERlucT glycosylation luciferase reporter, 24 h; percent of 100 nM tunicamycin response. reporter increase, % at 12.5 µM. 360,000 tested, 0.23% active. AID 588692, 2011;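 active means mean luciferase reporter signal, scaled so untreated is 0 and the glycosylation-blocking control 100, at or above a set limit in every replicate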;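 further: luciferase carries N-glycosylation sites so blocking glycosylation raises the light; 0% = median of neutral control wells and 100% = median of 100 nM tunicamycin wells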
CaV13 ICDI inh = Primary screen for inhibitors of IQ motif and Ca2+-dependent inactivation inhibitor domain binding in CACNA1D, Förster resonance energy transfer in living cells, …. HEK cells, CFP/YFP FRET ICDI-IQ, plate reader, 10 min; percent FRET-ratio fall versus neutral wells. inhibition, % at 12.3 µM. 340,000 tested, 0.098% active. AID 743397;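 active means mean replicate inhibition of at least 30% and at least 1% of replicates passing that level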;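 further: 0% = median of the neutral control wells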
RAD54 inh = inhibitors of human RAD54 branch migration, primary screen, biochemical, fluorescence, single point; DNA repair and recombination protein RAD54-like (Homo sapiens), Q92698; RAD54 Holliday junction branch migration, FAM/BHQ fluorescence; inhibition, % at 10.4 µM; 360,000 tested, 0.14% active; AID 602329, 2012;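 active means mean normalized replicate activity at least 40 and at least half of replicates scoring 40 or more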;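 further: 0% = median of neutral control wells and 100% = median of positive control wells; inhibitors cause a drop in the FAM fluorescence signal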
RAD52 DNA ctr = DNA-binding compounds via dye displacement, dose response, artefact control for RAD52 inhibitor project, biochemical, fluorescence polarization, cherry-pick; shares compounds with RAD52 inh; Salmon sperm DNA/acridine orange FP displacement; 1,000 tested, 8% active; AID 652128, 2013; AC50, µM;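 active means fitted half-maximal concentration for signal loss at or below twice the highest dose tested, in every separate run, actives reach about 64 µM in these data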
An asterisk follows results filed as active; i = inactive; ? = inconclusive; nt = not tested or not shown. The list is not random: actives were taken first. Their share in the collection is about 0.7%.

SMILES	FN deposition inh	RAD52 inh	N-glyco inh	CaV13 ICDI inh	RAD54 inh	RAD52 DNA ctr
CN(C)CCCN(C(=O)c1ccc(Br)s1)c1nc2cc3c(cc2s1)OCCO3	-3	68*	4	-6	26	i
COc1ccc(S(=O)(=O)Nc2cccc3c2O[C@H](CN(C)C)[C@H](C)CN([C@H](C)CO)C3=O)cc1	nt	4	nt	nt	23	nt
CCC(C)(C)c1ccc(OCCCC[n+]2cccc(C)c2)c(C(C)(C)CC)c1	18	76*	13	-4	nt	i
C[n+]1c2n(c3ccccc31)N=C(c1cc(C(C)(C)C)c(O)c(C(C)(C)C)c1)CS2	nt	60*	12	-7	nt	i
CCOC(=O)c1c(CN(C)C)n(C)c2c(O)c(N=NC(N)=O)c3ccc(Br)cc3c12	-11	101*	28*	-1	58*	i
Oc1ccccc1C=NC(c1ccccc1)C(O)c1ccccc1 (stereo not drawn)	nt	nt	-1	-7	0	nt
CN1CCN(c2ccc(NC(=O)c3ccc(-c4ccccc4F)o3)cc2)CC1	-5	10	-5	-2	24	i
CN1C(=O)c2cc(NC(=O)C3CCCC3)ccc2OC[C@H]2O[C@@H](CC(=O)NCC(F)(F)F)CC[C@@H]21	-16	-5	nt	nt	-9	nt
CCCCCCCCCCOC(=O)Cn1c(COc2ccccc2)[n+](C)c2ccccc21	5	70*	8	-2	?	i
NC[C@H](O)c1ccc(O)c(O)c1	0	70*	0	-5	-5	i

High-throughput results: PubChem BioAssay, Broad Institute
